# Experimental data: ChEMBL document CHEMBL3875163, “Novel urea and bis-urea primaquine derivatives with hydroxyphenyl or halogenphenyl substituents: Synthesis and biological evaluation” (Eur J Med Chem, 2016)
# Legend:
# [1] = system: Pseudomonas aeruginosa; experiment: Antibacterial activity against Pseudomonas aeruginosa ATCC 27853 after 18 hrs by serial microdilution broth assay; type: functional; conditions: ATCC 27853, 18 h
# Method in brief: (§1)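 Broth microdilution MIC per EUCAST for aerobic bacteria in Mueller-Hinton broth, serial dilution 1000 to 0.78125 µg/ml from 10 mg/ml DMSO stocks. Inoculum from trypticase soy broth cultures (18 h, 37 °C), set to 0.5 McFarland in PBS pH 7.4, diluted 1:10. 18 h aerobic incubation at 35 °C in dark, then TTC 0.5 mg/ml for 3 h, HCl-isopropanol, A490. MIC = lowest concentration giving 50% inhibition versus untreated; duplicates.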
# [2] = Growth inhibition of human MIAPaCa2 cells after 72 hrs by MTT assay; type: functional, cell-based; conditions: MIA PaCa-2, 72 h
# [3] = system: Candida albicans; experiment: Antifungal activity against Candida albicans ATCC 90028 after 18 hrs by serial microdilution broth assay; type: functional; conditions: ATCC 90028, 18 h
# Method in brief: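 Yeast microdilution in RPMI 1640 with glutamine plus 2% glucose, 1000 to 0.78125 µg/ml from 10 mg/ml DMSO stocks. Growth read with XTT (10 mg/ml) mixed 7:1 with menadione (1 mg/ml in acetone), absorbance at 540 nm. MIC taken as lowest concentration giving 50% growth inhibition versus untreated cells; tests in duplicate.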
# [4] = system: Staphylococcus aureus; experiment: Antibacterial activity against methicillin sensitive Staphylococcus aureus ATCC 25213 after 18 hrs by serial microdilution broth assay; type: functional; conditions: ATCC 25213, 18 h; method in brief: as §1
# [5] = system: Staphylococcus aureus; experiment: Antibacterial activity against Staphylococcus aureus ATCC 6538 after 18 hrs by serial microdilution broth assay; type: functional; conditions: ATCC 6538, 18 h; method in brief: as §1
# [6] = Growth inhibition of human HeLa cells after 72 hrs by MTT assay; type: functional, cell-based
# [7] = Growth inhibition of human MCF7 cells after 72 hrs by MTT assay; type: functional, cell-based; conditions: MCF7, 72 h
# Method in brief: (§2)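 Modified NCI DTP protocol: cells in DMEM with 10% FBS, 2 mM glutamine, antibiotics, 37 °C, 5% CO2; seeded 1 × 10^4 to 3 × 10^4 cells/ml on day 0, exposed to five 10-fold dilutions (10^-8 to 10^-4 M) for 72 h; solvent control. MTT read-out; quadruplicate points in three experiments; IC50 by linear regression of growth percentages bracketing 50%.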
# [8] = system: Enterococcus faecalis; experiment: Antibacterial activity against vancomycin resistant Enterococcus faecalis MFBF 11419 after 18 hrs by serial microdilution broth assay; type: functional; conditions: MFBF 11419, 18 h
# Method in brief: (§3)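 EUCAST-based broth microdilution in Mueller-Hinton broth. Glycerol stock cultures grown in trypticase soy broth 18 h at 37 °C; inoculum in PBS pH 7.4 at 0.5 McFarland, diluted 1:10 in broth. Compounds from DMSO stocks, 1000 to 0.78125 µg/ml; 18 h aerobic, 35 °C, dark. TTC 0.5 mg/ml added, 3 h, then HCl/isopropanol, A490. MIC = lowest concentration giving 50% inhibition vs untreated; duplicates, averaged.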
# [9] = Antioxidant activity assessed as DPPH radical scavenging activity at 100 uM after 20 mins relative to control; type: functional
# Method in brief: (§4)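 Compound in DMSO added to DPPH in absolute ethanol, 0.1 mM final; absorbance at 517 nm after 20 and 60 min at room temperature. At least triplicate.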
# [10] = system: Staphylococcus aureus; experiment: Antibacterial activity against methicillin resistant Staphylococcus aureus MFBF 10682 after 18 hrs by serial microdilution broth assay; type: functional; conditions: MFBF 10682, 18 h; method in brief: as §3
# [11] = Growth inhibition of human Molt4/C8 cells after 72 hrs by MTT assay; type: functional, cell-based; conditions: MOLT-4, 72 h
# [12] = system: Bacillus cereus; experiment: Antibacterial activity against Bacillus cereus ATCC 11778 after 18 hrs by serial microdilution broth assay; type: functional; conditions: ATCC 11778, 18 h; method in brief: as §1
# [13] = Growth inhibition of human SW620 cells after 72 hrs by MTT assay; type: functional, cell-based; conditions: SW-620, 72 h; method in brief: as §2
# [14] = system: Escherichia coli; experiment: Antibacterial activity against Escherichia coli ATCC 10535 after 18 hrs by serial microdilution broth assay; type: functional; conditions: ATCC 10535, 18 h; method in brief: as §1
# [15] = Growth inhibition of mouse L1210 cells after 72 hrs by MTT assay; type: functional, cell-based; conditions: L1210, 72 h
# [16] = system: Staphylococcus aureus; experiment: Antibacterial activity against methicillin resistant Staphylococcus aureus MFBF 10679 after 18 hrs by serial microdilution broth assay; type: functional; conditions: MFBF 10679, 18 h; method in brief: as §3
# [17] = Growth inhibition of human NCI-H460 cells after 72 hrs by MTT assay; type: functional, cell-based; conditions: NCI-H460, 72 h; method in brief: as §2
# [18] = Cytotoxicity against HEK cells assessed as reduction in cell viability at 3.125 to 25 ug/ml after 24 hrs by MTT assay; type: toxicity, cell-based; conditions: human, hek293, 24 h
# Method in brief: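 HEK 293 cells, 5 × 10^3 per well, treated next day for 24 h with compound (range within 200 to 1.5625 µg/ml). MTT 0.5 mg/ml in DMEM/10% FBS, 4 h at 37 °C, 5% CO2; formazan in DMSO, A570. Viability as percent of untreated control; triplicates, three independent experiments.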
# [19] = Growth inhibition of human CEM cells after 72 hrs by MTT assay; type: functional, cell-based; conditions: CCRF-CEM
# [20] = system: Staphylococcus aureus; experiment: Antibacterial activity against methicillin sensitive Staphylococcus aureus ATCC 25923 after 18 hrs by serial microdilution broth assay; type: functional; conditions: ATCC 25923, 18 h; method in brief: as §3
# [21] = system: Bacillus pumilus; experiment: Antibacterial activity against Bacillus pumilus NCTC 8241 after 18 hrs by serial microdilution broth assay; type: functional; conditions: NCTC 8241, 18 h; method in brief: as §1
# [22] = system: Bacillus spizizenii; experiment: Antibacterial activity against Bacillus subtilis ATCC 6633 after 18 hrs by serial microdilution broth assay; type: functional; conditions: ATCC 6633, 18 h; method in brief: as §1
# [23] = Antioxidant activity assessed as inhibition of AAPH-induced linoleic acid lipid peroxidation at 1 x 10^-4 M by UV-absorbance method relative to control; type: functional
# Method in brief: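 Linoleic acid peroxidation: 16 mM sodium linoleate dispersion in 0.05 M phosphate buffer pH 7.4 at 37 °C under air, initiated by AAPH (40 mM solution); compound at 1 × 10^-4 M; oxidation followed at 234 nm. At least triplicate.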
# [24] = Antioxidant activity assessed as DPPH radical scavenging activity at 100 uM after 60 mins relative to control; type: functional; method in brief: as §4
# [25] = system: Glycine max; experiment: Inhibition of soybean LOX assessed as reduction in conversion of sodium linoleate to 13-hydroperoxylinoleic acid at 1 x 10^-4 M relative to control
# Method in brief: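 Soybean lipoxygenase incubated at room temperature with sodium linoleate (0.1 mM) and test compound (DMSO stocks); formation of 13-hydroperoxylinoleic acid read at 234 nm. Single-point screening at 1 × 10^-4 M; IC50 from several concentrations. At least triplicate.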
# [26] = Hemolytic activity against human RBC at 100 ug/ml after 1 hr relative to control; type: ADME, cell-based, Erythrocyte; conditions: red blood cells (RBC), read-out: Activity
# [27] = system: Enterococcus faecalis; experiment: Antibacterial activity against vancomycin susceptible Enterococcus faecalis ATCC 29212 after 18 hrs by serial microdilution broth assay; type: functional; conditions: ATCC 29212, 18 h; method in brief: as §1
# [28] = system: Pseudomonas aeruginosa; experiment: Antibacterial activity against multi-drug resistant Pseudomonas aeruginosa MFBF after 18 hrs by serial microdilution broth assay; type: functional; method in brief: as §3
# [29] = system: Pseudomonas aeruginosa; experiment: Antibacterial activity against Pseudomonas aeruginosa ATCC 9027 after 18 hrs by serial microdilution broth assay; type: functional; conditions: ATCC 9027, 18 h; method in brief: as §3
smiles,measurement,setting,value
COc1cc(NC(C)CCCNC(=O)Nc2cc(C(F)(F)F)cc(C(F)(F)F)c2)c2ncccc2c1 (centres undefined),MIC50,[1],12.5 µg/mL
same,IC50,[2],4.7 µM
same,MIC50,[3],> 100 µg/mL
same,MIC50,[4],12.5 µg/mL
same,MIC50,[5],1.6 µg/mL
same,IC50,[6],3.1 µM
same,IC50,[7],1.6 µM
same,MIC50,[8],> 100 µg/mL
same,Activity,[9],51.7%
same,MIC50,[10],> 100 µg/mL
same,IC50,[11],12 µM
same,MIC50,[12],100 µg/mL
same,IC50,[13],3.9 µM
same,MIC50,[14],> 100 µg/mL
same,IC50,[15],3.5 µM
same,MIC50,[16],> 100 µg/mL
same,IC50,[17],8.3 µM
same,Activity,[18],Toxic
same,IC50,[19],4.1 µM
same,MIC50,[20],6.3 µg/mL
same,MIC50,[21],12.5 µg/mL
same,MIC50,[22],> 100 µg/mL
same,inhibition,[23],90.2%
same,Activity,[24],55.2%
same,inhibition,[25],42.3%
same,"hemolysis at 1 h, 100 ug/ml",[26],< 1%
same,MIC50,[27],> 100 µg/mL
same,MIC50,[28],> 100 µg/mL
same,MIC50,[29],100 µg/mL
